In brackets after ≈: the same amount, converted by molar mass.
Tests used:
[1] = test system: Mycobacterium tuberculosis; assay: Antimicrobial activity against pansusceptible Mycobacterium tuberculosis isolate 14; assay type: functional
Summary of the method: (§1)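 Broth microdilution MIC in modified 7H10 broth (pH 6.6). Drugs dissolved in DMSO at 1 mg/ml, then serially diluted. Isolates grown 5 to 10 days at 37°C on a rotary shaker, diluted to 100 Klett units and frozen. Final inoculum about 6 × 10^4 CFU/ml (range 1.2 × 10^4 to 2.6 × 10^5). Duplicate wells, sealed, read after about 21 days at 37°C in ambient air.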

[2] = test system: Mycobacterium tuberculosis; assay: Antimicrobial activity against pansusceptible Mycobacterium tuberculosis isolate 6; assay type: functional; summary of the method: as §1
[3] = test system: Mycobacterium tuberculosis; assay: Antimicrobial activity against pansusceptible Mycobacterium tuberculosis isolate 4; assay type: functional; summary of the method: as §1
[4] = test system: Mycobacterium tuberculosis; assay: Antimicrobial activity against pansusceptible Mycobacterium tuberculosis isolate 3; assay type: functional; summary of the method: as §1
[5] = test system: Mycobacterium tuberculosis; assay: Antimicrobial activity against pansusceptible Mycobacterium tuberculosis isolate 7; assay type: functional; summary of the method: as §1
[6] = test system: Mycobacterium tuberculosis; assay: Antimicrobial activity against Mycobacterium tuberculosis isolate 13 isolated from Beijing; assay type: functional; summary of the method: as §1
[7] = test system: Mycobacterium tuberculosis; assay: Antimicrobial activity against pansusceptible Mycobacterium tuberculosis isolate 2; assay type: functional; summary of the method: as §1
[8] = test system: Mycobacterium tuberculosis; assay: Antimicrobial activity against pansusceptible Mycobacterium tuberculosis isolate 1; assay type: functional; summary of the method: as §1
[9] = test system: Mycobacterium tuberculosis; assay: Antimicrobial activity against pansusceptible Mycobacterium tuberculosis isolate 5; assay type: functional; summary of the method: as §1
DNA gyrase subunit A = DNA gyrase subunit A (Mycobacterium tuberculosis, UniProt P9WG47); assay: Inhibition of DNA supercoiling activity of wild type Mycobacterium tuberculosis DNA gyrase A
Chain of DNA gyrase subunit A (P9WG47 whole entry): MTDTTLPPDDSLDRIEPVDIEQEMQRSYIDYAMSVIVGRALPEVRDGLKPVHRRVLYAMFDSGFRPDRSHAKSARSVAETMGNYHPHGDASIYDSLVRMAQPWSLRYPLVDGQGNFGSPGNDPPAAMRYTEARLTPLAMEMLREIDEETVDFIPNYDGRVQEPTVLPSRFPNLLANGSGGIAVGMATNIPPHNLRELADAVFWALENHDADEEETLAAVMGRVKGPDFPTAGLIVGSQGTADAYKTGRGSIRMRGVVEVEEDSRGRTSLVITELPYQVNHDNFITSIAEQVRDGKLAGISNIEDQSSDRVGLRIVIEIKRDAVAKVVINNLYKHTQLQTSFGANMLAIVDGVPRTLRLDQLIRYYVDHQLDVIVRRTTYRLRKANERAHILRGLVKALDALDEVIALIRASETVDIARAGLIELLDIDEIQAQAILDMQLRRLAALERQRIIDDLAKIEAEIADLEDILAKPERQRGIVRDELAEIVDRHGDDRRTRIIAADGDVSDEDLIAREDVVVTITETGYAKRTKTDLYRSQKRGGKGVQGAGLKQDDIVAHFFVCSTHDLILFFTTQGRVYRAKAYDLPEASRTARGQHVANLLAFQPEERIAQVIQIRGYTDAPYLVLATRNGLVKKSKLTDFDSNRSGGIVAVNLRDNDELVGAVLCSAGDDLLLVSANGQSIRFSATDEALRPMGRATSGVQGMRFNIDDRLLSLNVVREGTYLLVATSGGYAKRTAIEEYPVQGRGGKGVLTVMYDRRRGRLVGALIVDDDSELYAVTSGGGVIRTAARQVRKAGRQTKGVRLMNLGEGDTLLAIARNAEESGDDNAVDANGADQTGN
Summary of the method: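 Gyrase reconstituted from wild-type GyrA plus wild-type GyrB at a 2:3 molar ratio. Supercoiling assay follows ATP-dependent conversion of relaxed pBR322 DNA to the supercoiled form. Supercoiled product quantified by ethidium bromide fluorescence after agarose gel electrophoresis.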

SMILES | MIC [1] | MIC [2] | MIC [3] | MIC [4] | MIC [5] | MIC [6] | MIC [7] | MIC [8] | MIC [9] | IC50 (DNA gyrase subunit A)
CO[C@H]1/C=C/O[C@@]2(C)Oc3c(C)c(O)c4c(O)c(c(/C=N/N5CCN(C)CC5)c(O)c4c3C2=O)NC(=O)/C(C)=C\C=C\[C@H](C)[C@H](O)[C@@H](C)[C@@H](O)[C@@H](C)[C@H](OC(C)=O)[C@@H]1C [RIFAMPIN] | 0.002 µg/mL (≈ 0.00243 µM) | 0.008 µg/mL (≈ 0.00972 µM) | 0.008 µg/mL (≈ 0.00972 µM) | 0.004 µg/mL (≈ 0.00486 µM) | 0.004 µg/mL (≈ 0.00486 µM) | 0.002 µg/mL (≈ 0.00243 µM) | ≤ 0.001 µg/mL | 0.004 µg/mL (≈ 0.00486 µM) | 0.015 µg/mL (≈ 0.0182 µM) | 
COc1c(N2CCNC(C)C2)c(F)cc2c(=O)c(C(=O)O)cn(C3CC3)c12 (centres undefined) [GATIFLOXACIN] |  |  |  |  |  |  |  |  |  | 9.4 µM
C[C@H]1COc2c(N3CCN(C)CC3)c(F)cc3c(=O)c(C(=O)O)cn1c23 [LEVOFLOXACIN] |  |  |  |  |  |  |  |  |  | 52 µM
COc1c(N2CC[C@@H](C(C)(C)N)C2)c(F)cc2c(=O)c3c(=O)[nH]sc3n(C3CC3)c12 | 0.06 µg/mL (≈ 0.139 µM) | 0.03 µg/mL (≈ 0.0694 µM) | 0.06 µg/mL (≈ 0.139 µM) | 0.06 µg/mL (≈ 0.139 µM) | 0.06 µg/mL (≈ 0.139 µM) | 0.06 µg/mL (≈ 0.139 µM) | 0.03 µg/mL (≈ 0.0694 µM) | 0.06 µg/mL (≈ 0.139 µM) | 0.06 µg/mL (≈ 0.139 µM) | 2.9 µM
COc1c(N2C[C@@H]3CCCN[C@@H]3C2)c(F)cc2c(=O)c(C(=O)O)cn(C3CC3)c12 [MOXIFLOXACIN] | 0.03 µg/mL (≈ 0.0747 µM) | 0.03 µg/mL (≈ 0.0747 µM) | 0.06 µg/mL (≈ 0.149 µM) | 0.03 µg/mL (≈ 0.0747 µM) | 0.06 µg/mL (≈ 0.149 µM) | 0.03 µg/mL (≈ 0.0747 µM) | 0.03 µg/mL (≈ 0.0747 µM) | 0.03 µg/mL (≈ 0.0747 µM) | 0.06 µg/mL (≈ 0.149 µM) | 
NNC(=O)c1ccncc1 [ISONIAZID] | 0.06 µg/mL (≈ 0.438 µM) | 0.06 µg/mL (≈ 0.438 µM) | 0.06 µg/mL (≈ 0.438 µM) | 0.06 µg/mL (≈ 0.438 µM) | 0.06 µg/mL (≈ 0.438 µM) | 0.125 µg/mL (≈ 0.911 µM) | 0.06 µg/mL (≈ 0.438 µM) | 0.03 µg/mL (≈ 0.219 µM) | 0.125 µg/mL (≈ 0.911 µM) | 
